Experiments:
Type in all cases: cell-based
[1] = biological target: T1, RNA polymerase II (Mus musculus) (UniProt P08775+Q8CFI7+P97760+A0A3Q4L2S8+Q80UW8+P61219+P62488+Q923G2+P60898+O08740+Q63871+P62876); test: Inhibition of RNA polymerase II in mouse B16-F1 migrating cells assessed as fold change in Zcchc10-RNA stability at 0.1 mM measured by […] analysis relative to control cells
[2] = biological target: T1, RNA polymerase II (Mus musculus); test: Inhibition of RNA polymerase II in mouse B16-F1 migrating cells assessed as fold change in Slc27a3-RNA stability at 0.1 mM measured by […] analysis relative to control cells
[3] = biological target: T1, RNA polymerase II (Mus musculus); test: Inhibition of RNA polymerase II in mouse B16-F1 migrating cells assessed as fold change in Bcap29-RNA stability at 0.1 mM measured by […] analysis relative to control cells
[4] = biological target: T1, RNA polymerase II (Mus musculus); test: Inhibition of RNA polymerase II in mouse B16-F1 migrating cells assessed as fold change in Adam17-RNA stability at 0.1 mM measured by […] analysis relative to control cells
[5] = biological target: T1, RNA polymerase II (Mus musculus); test: Inhibition of RNA polymerase II in mouse B16-F1 migrating cells assessed as fold change in Lgals3-RNA stability at 0.1 mM measured by ChIP-seq analysis relative to control cells
[6] = biological target: T1, RNA polymerase II (Mus musculus); test: Inhibition of RNA polymerase II in mouse B16-F1 migrating cells assessed as fold change in Mbtd1-RNA stability at 0.1 mM measured by ChIP-seq analysis relative to control cells
[7] = biological target: T1, RNA polymerase II (Mus musculus); test: Inhibition of RNA polymerase II in mouse B16-F1 migrating cells assessed as fold change in Higd1a-RNA stability at 0.1 mM measured by ChIP-seq analysis relative to control cells
[8] = biological target: T1, RNA polymerase II (Mus musculus); test: Inhibition of RNA polymerase II in mouse B16-F1 migrating cells assessed as fold change in Lamp2-RNA stability at 0.1 mM measured by ChIP-seq analysis relative to control cells
[9] = biological target: T1, RNA polymerase II (Mus musculus); test: Inhibition of RNA polymerase II in mouse B16-F1 migrating cells assessed as fold change in Ifit2-RNA stability at 0.1 mM measured by […] analysis relative to control cells
Summary of the method: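 Mouse B16-F1 melanoma cells grown to confluence on fibronectin in DMEM/10% FCS at 37 °C, 7% CO2. Migration induced by multiple scratches and 3 h incubation; unscratched controls. DRB 0.1 mM added 3 h before lysis. RNA from poly A-selected mRNA was sequenced (RNA-seq, three replicates per DRB group). Fold change computed for DRB-treated migrating vs DRB-treated control cells; cutoffs fold change >1.3, FDR <0.05.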

[10] = biological target: T1, RNA polymerase II (Mus musculus); test: Inhibition of RNA polymerase II in mouse B16-F1 migrating cells assessed as fold change in Chd1-RNA stability at 0.1 mM measured by ChIP-seq analysis relative to control cells
[11] = biological target: T1, RNA polymerase II (Mus musculus); test: Inhibition of RNA polymerase II in mouse B16-F1 migrating cells assessed as fold change in Mtch1-RNA stability at 0.1 mM measured by ChIP-seq analysis relative to control cells
[12] = biological target: Histone-lysine N-methyltransferase EZH2 (Mus musculus) (UniProt Q61188); test: Inhibition of EZH2 in mouse B16-F1 migrating cells assessed as fold change in H3K27me3-dependent regulated Ccno-mRNA expression at 3 uM measured by ChIP-seq analysis relative to control cells
Summary of the method: (§1)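 Confluent B16-F1 cells on fibronectin-coated plates were scratched at multiple sites, washed once with DMEM and left to migrate 3 h in growth medium (37 °C, 7% CO2); unscratched cells served as control. GSK343 (3 µM) was added 3 h before lysis. Poly A mRNA was sequenced (RNA-seq), with 5 replicates for untreated and 3 for treated cells. Differential expression was called by linear model with batch correction, at FDR <0.05 and fold change ≥1.3.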

[13] = biological target: Histone-lysine N-methyltransferase EZH2 (Mus musculus) (UniProt Q61188); test: Inhibition of EZH2 in mouse B16-F1 migrating cells assessed as fold change in H3K27me3-buffered regulated Gulp1-mRNA expression at 3 uM measured by […] analysis relative to control cells
Summary of the method: (§2)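 Confluent B16-F1 cells on fibronectin-coated plates, cultured at 37 °C and 7% CO2, were scratched at multiple sites to induce migration. They were then held 3 h in growth medium containing 3 µM GSK343, with the inhibitor added 3 h before lysis. Unscratched cells served as controls. Poly A mRNA was analysed by RNA-seq (n=3 GSK343, n=5 controls). Linear models removed batch effects, and buffered genes were those altered only under GSK343 (FDR <0.05, fold change >1.3).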

[14] = biological target: Histone-lysine N-methyltransferase EZH2 (Mus musculus) (UniProt Q61188); test: Inhibition of EZH2 in mouse B16-F1 migrating cells assessed as fold change in H3K27me3-buffered regulated Ptp4a1-mRNA expression at 3 uM measured by […] analysis relative to control cells; summary of the method: as §2
[15] = biological target: Histone-lysine N-methyltransferase EZH2 (Mus musculus) (UniProt Q61188); test: Inhibition of EZH2 in mouse B16-F1 migrating cells assessed as fold change in H3K27me3-independent regulated Maff-mRNA expression at 3 uM measured by […] analysis relative to control cells; summary of the method: as §1
[16] = biological target: Histone-lysine N-methyltransferase EZH2 (Mus musculus) (UniProt Q61188); test: Inhibition of EZH2 in mouse B16-F1 migrating cells assessed as fold change in H3K27me3-buffered regulated Rap2a-mRNA expression at 3 uM measured by […] analysis relative to control cells; summary of the method: as §2
[17] = biological target: Histone-lysine N-methyltransferase EZH2 (Mus musculus) (UniProt Q61188); test: Inhibition of EZH2 in mouse B16-F1 migrating cells assessed as fold change in H3K27me3-independent regulated Coq10b-mRNA expression at 3 uM measured by […] analysis relative to control cells; summary of the method: as §1
[18] = biological target: Histone-lysine N-methyltransferase EZH2 (Mus musculus) (UniProt Q61188); test: Inhibition of EZH2 in mouse B16-F1 migrating cells assessed as fold change in H3K27me3-independent regulated Nr4a3-mRNA expression at 3 uM measured by ChIP-seq analysis relative to control cells; summary of the method: as §1
[19] = biological target: Histone-lysine N-methyltransferase EZH2 (Mus musculus) (UniProt Q61188); test: Inhibition of EZH2 in mouse B16-F1 migrating cells assessed as fold change in H3K27me3-buffered regulated Slc39a14-mRNA expression at 3 uM measured by […] analysis relative to control cells; summary of the method: as §1
[20] = biological target: Histone-lysine N-methyltransferase EZH2 (Mus musculus) (UniProt Q61188); test: Inhibition of EZH2 in mouse B16-F1 migrating cells assessed as fold change in H3K27me3-buffered regulated Irf1-mRNA expression at 3 uM measured by […] analysis relative to control cells; summary of the method: as §2
[21] = biological target: Histone-lysine N-methyltransferase EZH2 (Mus musculus) (UniProt Q61188); test: Inhibition of EZH2 in mouse B16-F1 migrating cells assessed as fold change in H3K27me3-dependent regulated Espnl-mRNA expression at 3 uM measured by […] analysis relative to control cells; summary of the method: as §1
[22] = biological target: Histone-lysine N-methyltransferase EZH2 (Mus musculus) (UniProt Q61188); test: Inhibition of EZH2 in mouse B16-F1 migrating cells assessed as fold change in H3K27me3-dependent regulated Id1-mRNA expression at 3 uM measured by […] analysis relative to control cells; summary of the method: as §1
[23] = biological target: Histone-lysine N-methyltransferase EZH2 (Mus musculus) (UniProt Q61188); test: Inhibition of EZH2 in mouse B16-F1 migrating cells assessed as fold change in H3K27me3-buffered regulated Clk1-mRNA expression at 3 uM measured by […] analysis relative to control cells; summary of the method: as §2
[24] = biological target: Histone-lysine N-methyltransferase EZH2 (Mus musculus) (UniProt Q61188); test: Inhibition of EZH2 in mouse B16-F1 migrating cells assessed as fold change in H3K27me3-buffered regulated Tcf7l1-mRNA expression at 3 uM measured by […] analysis relative to control cells; summary of the method: as §1

Chain of Histone-lysine N-methyltransferase EZH2 (Mus musculus) (Q61188 whole entry): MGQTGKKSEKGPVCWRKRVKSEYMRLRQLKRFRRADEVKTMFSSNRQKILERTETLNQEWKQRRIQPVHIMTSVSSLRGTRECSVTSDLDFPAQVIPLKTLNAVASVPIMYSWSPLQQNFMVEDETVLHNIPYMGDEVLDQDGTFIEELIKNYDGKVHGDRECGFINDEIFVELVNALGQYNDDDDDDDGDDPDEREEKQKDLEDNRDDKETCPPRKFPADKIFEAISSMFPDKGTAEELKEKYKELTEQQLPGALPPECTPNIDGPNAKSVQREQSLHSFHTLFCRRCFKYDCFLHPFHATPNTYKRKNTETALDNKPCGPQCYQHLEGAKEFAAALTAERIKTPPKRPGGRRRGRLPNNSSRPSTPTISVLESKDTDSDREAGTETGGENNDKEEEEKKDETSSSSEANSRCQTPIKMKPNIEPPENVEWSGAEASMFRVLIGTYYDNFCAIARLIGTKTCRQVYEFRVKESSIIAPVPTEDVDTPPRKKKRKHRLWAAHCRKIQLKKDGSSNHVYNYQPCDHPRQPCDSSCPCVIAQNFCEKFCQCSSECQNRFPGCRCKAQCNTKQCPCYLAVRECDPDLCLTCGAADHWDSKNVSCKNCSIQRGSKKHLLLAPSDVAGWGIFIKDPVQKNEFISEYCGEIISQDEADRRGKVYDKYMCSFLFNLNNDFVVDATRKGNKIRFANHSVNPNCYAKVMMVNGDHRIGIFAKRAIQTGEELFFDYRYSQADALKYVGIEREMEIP

## OC[C@H]1O[C@@H](n2cnc3cc(Cl)c(Cl)cc32)[C@H](O)[C@@H]1O
[1]
  log2FC: -0.7
[2]
  log2FC: 0.65
[3]
  log2FC: -0.48
[4]
  log2FC: -0.56
[5]
  log2FC: 0.95
[6]
  log2FC: -0.62
[7]
  log2FC: 0.77
[8]
  log2FC: -0.43
[9]
  log2FC: -0.69
[10]
  log2FC: -0.56
[11]
  log2FC: 0.46

## CCCc1cc(C)[nH]c(=O)c1CNC(=O)c1cc(-c2ccnc(N3CCN(C)CC3)c2)cc2c1cnn2C(C)C
[12]
  log2FC: 1.02
[13]
  log2FC: -0.44
[14]
  log2FC: 0.38
[15]
  log2FC: 0.76
[16]
  log2FC: 0.56
[17]
  log2FC: 0.56
[18]
  log2FC: 0.74
[19]
  log2FC: 0.46
[20]
  log2FC: -0.62
[21]
  log2FC: 0.55
[22]
  log2FC: 0.16
[23]
  log2FC: -0.75
[24]
  log2FC: -0.48
